Series [1] can be described thus: Antiinflammatory activity in C57BL6/J mouse BV2 cells assessed as inhibition of LPS-induced nitric oxide production after 24 hrs by Griess assay. The class given is functional, cell-based. As to conditions: BV-2, 24 h. The gist of the method: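 Mouse (C57BL6/J) macrophages grown 24 h at 37 °C in RPMI1640, then given 1 μg/mL LPS plus test compounds for a further 24 h at 37 °C. Blank, LPS-only and dexamethasone (10−6 M) wells served as controls. Nitrite in supernatant was read with Griess reagent at 570 nm against a sodium nitrite standard.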
In general terms: Griess reagent forms a coloured azo dye with nitrite.

The nature of series [2]: Cytotoxicity against African green monkey Vero cells assessed as growth inhibition by CPE assay. The class given is cell-based. As to conditions: chlorocebus sabaeus, read-out: TC50 (the source's name). A digest of the protocol: (§1)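 Vero or MDCK cells (2.5 × 10^4/well) were seeded and incubated overnight. Medium was then replaced with compounds at various concentrations in triplicate. After a 2-day incubation, cytotoxicity was scored by CPE. TC50 is the concentration inhibiting 50% of cell growth versus controls (Reed and Muench). Values are means of three independent determinations.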

Series [3] in a line: Cytotoxicity against MDCK cells assessed as growth inhibition by CPE assay. The class given is cell-based, Canis lupus familiaris. As to conditions: dog, read-out: TC50 (the source's name). A digest of the protocol:
as §1

Series [4] can be described thus: Selectivity index, ratio of TC50 for African green monkey Vero cells to IC50 for Coxsackievirus B3-induced cytopathic effect in African green monkey Vero cells. In kind it is toxicity, cell-based. As to conditions: read-out: Selectivity Index. The gist of the method: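 Vero cells (2.5 × 10^4 cells/well). TC50: cells incubated overnight, compounds applied in triplicate for 2 days, CPE read, 50% growth inhibition versus controls by Reed and Muench. IC50: cells infected 2 h with 100 TCID50 CVB3 (Nancy), compounds added until control CPE 4+, 50% CPE inhibition by Reed and Muench. SI = TC50/IC50.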

Series [5] in a line: Antiviral activity against Influenza A virus (A/FM/1/47(H1N1)) infected in MDCK cells assessed as inhibition of virus-induced cytopathic effect. The class given is functional, cell-based, Influenza A virus (A/Fort Monmouth/1/1947(H1N1)). A digest of the protocol: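 MDCK cells (2.5 × 10^4 cells/well) plated 24 h, PBS-washed, infected 2 h with 100 TCID50 influenza A/FM/1/47 (H1N1); compounds at various concentrations added, incubation until control CPE reached 4+. Triplicate, at least three separate runs; IC50 = minimal concentration inhibiting 50% CPE, Reed and Muench method.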

Series [6] can be described thus: Selectivity index, ratio of TC50 for MDCK cells to IC50 for Influenza A virus (A/FM/1/47(H1N1))-induced cytopathic effect in MDCK cells. The class given is toxicity, cell-based. The settings on record: dog, read-out: Selectivity Index. The gist of the method: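 MDCK cells (2.5 × 10^4 cells/well). TC50: cells incubated overnight, compounds applied in triplicate for 2 days, CPE read, 50% growth inhibition versus controls by Reed and Muench. IC50: PBS-washed cells infected 2 h with 100 TCID50 influenza A/FM/1/47 (H1N1), compounds added until control CPE 4+, 50% CPE inhibition by Reed and Muench. SI = TC50/IC50.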
Background: Protection from cytopathic effect is a common read-out in antiviral testing.

For the next series, the system named is Coxsackievirus B3. Description: Antiviral activity against Coxsackievirus B3 infected in African green monkey Vero cells assessed as inhibition of virus-induced cytopathic effect. The settings on record: Enterovirus B. In kind it is functional, organism-based. A digest of the protocol:
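Vero cells (2.5 × 10^4/well) were plated for 24 h, infected 2 h with 100 TCID50 Coxsackievirus B3 (Nancy), then given compounds at various concentrations until control CPE reached 4+. Run in triplicate, at least three times. IC50 is the concentration inhibiting 50% of CPE (Reed and Muench). SI = TC50/IC50.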

For series [7], the system named is Mus musculus. The series is described as follows: Antiinflammatory activity in ICR mouse assessed as inhibition of croton oil-induced ear edema at 50 mg/ml administered 1 hr prior to croton oil challenge measured after 4 hrs relative to control. The class given is functional. The gist of the method:
(§2)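 Male ICR mice (18−20 g, n = 10 per group) received 0.4 mg croton oil in […] acetone on the left ear. Treatment was applied 1 h before the croton oil, and the animals were killed 4 h after it. Edema was taken as the weight difference between 8 mm punches of the treated and untreated ears, expressed as % reduction versus control mice.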

The test system of series [8] is Mus musculus. The series is described as follows: Antiinflammatory activity in ICR mouse assessed as inhibition of croton oil-induced ear edema at 1 mg/ml administered 1 hr prior to croton oil challenge measured after 4 hrs relative to control. In kind it is functional. A digest of the protocol: as §2

In the case of `C=C1C(=O)O[C@@H]2C=C(CCC(C)=O)[C@@H](C)CC[C@@H]12`, the IC50 stood at 8.5 µM in series [1], 8.6 µM in series [5] and 6.4 µM in the series with Coxsackievirus B3. Also, the CC50 in [2] stood at 19.2 µM; in series [3] it was 19.3 µM. For the same compound, the selectivity ratio in series [4] amounted to 3; in series [6], 2.2. In addition, the “inhibition (INH)” value in the series on Mus musculus [7] is given as under 20%.

For the compound `C=C1C(=O)O[C@H]2C[C@H](C)C(CCC(C)=O)=CC[C@H]12`, the IC50 in series [1] was 5.6 µM; in series [5], over 35 µM; in the series on Coxsackievirus B3, over 35 µM. In the series with Mus musculus [7], the “inhibition (INH)” value was determined as 46.9%.

On to `C=C1[C@H]2C[C@H]2[C@]2(C)CC(=O)C3=C(C)C(=O)O[C@@H]3[C@@H]12`, for which the 50% inhibitory concentration (IC50) in series [1] is over 10 µM; in series [5], over 35 µM; in the series with Coxsackievirus B3, over 35 µM.

With `C=C1[C@@H]2C[C@@H]2[C@@]2(C)C=C3OC(=O)C(C)=C3[C@@H](O)[C@H]12`, the IC50 in series [1] is over 10 µM; in series [5], over 35 µM; with Coxsackievirus B3, over 35 µM.

As to `COC(=O)CC1=CC[C@H]2[C@H](C[C@@H]1C)OC(=O)[C@H]2C`, the 50% inhibitory concentration (IC50) in series [1] is over 10 µM; in series [5], over 35 µM; with Coxsackievirus B3 it was over 35 µM.

Consider `C[C@H]1C[C@@H]2OC(=O)[C@H](C)[C@H]2C=CC1=O`, for which the IC50 in series [1] is over 10 µM; in [5], over 35 µM; with Coxsackievirus B3, over 35 µM.

Take `C[C@@H]1C(=O)O[C@H]2C[C@H](C)C(C(=O)O)=CC[C@@H]21`: the IC50 in series [1] is over 10 µM; in series [5] it was over 35 µM; in the series on Coxsackievirus B3, over 35 µM.

In the case of `C[C@H]1C[C@@H]2OC(=O)[C@H](C)[C@H]2CC=C1C(=O)O`, the results for the IC50 (in series [1]; in series [5]; with Coxsackievirus B3) were over 10 µM, over 35 µM and over 35 µM, respectively.

On to `C[C@H]1C[C@@H]2OC(=O)[C@H](C)[C@H]2CC=C1C=O`, for which the concentration for half-maximal inhibition (IC50) is over 10 µM in series [1], over 35 µM in series [5] and over 35 µM with Coxsackievirus B3.

Consider `C=C1C(=O)O[C@H]2C[C@H](C)C(C=O)=CC[C@H]12`, for which the IC50 in series [1] was 3 µM; in series [5] it was 6.4 µM; with Coxsackievirus B3 it was 19.2 µM. The CC50 was 69.3 µM in [2] and 48.1 µM in series [3]. Also, the selectivity ratio in series [4] was determined as 3.6; in series [6], 7.5. The “inhibition (INH)” value with Mus musculus [7] was under 20%.

Take `COc1cc([C@H]2Oc3c(OC)cc(C(=O)[C@@H](O)CO)cc3[C@@H]2CO)ccc1O`: the IC50 is over 10 µM in series [1], over 35 µM in series [5] and over 35 µM in the series on Coxsackievirus B3.

As to `COc1cc([C@@H]2Oc3c(OC)cc(C(=O)[C@H](O)CO)cc3[C@H]2CO)ccc1O`, the IC50 is over 10 µM in series [1], over 35 µM in series [5] and over 35 µM in the series on Coxsackievirus B3.

With `CC(O)CCC1=CC[C@H]2[C@@H](C[C@@H]1C)OC(=O)[C@@H]2C` (stereo not given in full), the half-maximal inhibitory concentration (IC50) in series [1] was 5.7 µM; in series [5] it was over 35 µM; with Coxsackievirus B3, over 35 µM.

As to `CC(=O)/C=C/C1=CC[C@H]2[C@H](C[C@@H]1C)OC(=O)[C@@H]2C`, the figures for the half-inhibitory concentration (IC50) (in series [1]; in [5]; with Coxsackievirus B3) were 3.7 µM, over 35 µM and over 35 µM, respectively. In addition, in the series on Mus musculus [7], the “inhibition (INH)” value was under 20%.

For the compound `CC(=O)CCC1=CC[C@H]2[C@H](C[C@@H]1C)OC(=O)[C@@H]2C`, the IC50 is over 10 µM in series [1], over 35 µM in series [5] and 6.4 µM with Coxsackievirus B3. The CC50 in series [2] is 77.6 µM. Further, the selectivity ratio in series [4] turned out to be 12.1. Also, in the series on Mus musculus [7], the “inhibition (INH)” value is listed as under 20%.

Turning to `CC(=O)/C=C/C1=CC[C@H]2[C@H](C[C@@H]1C)OC(=O)[C@H]2C`, the half-maximal inhibitory concentration (IC50) in [1] was over 10 µM; in series [5] it was over 35 µM; in the series on Coxsackievirus B3, over 35 µM.

Consider `CC1=C2C[C@H]3[C@@]4(CO4)[C@H](O)C=C[C@]3(C)C[C@@H]2OC1=O`, for which the results for the IC50 (in series [1]; in [5]; with Coxsackievirus B3) were over 10 µM, 33.3 µM and 19.2 µM, respectively. The results for the CC50 in series [2] and in series [3] were 69.3 µM and 100 µM, respectively. In addition, the selectivity ratio was 3.6 in series [4] and 3 in series [6].

Consider `CC(=C/C(=O)O)/C=C/[C@]1(O)[C@@]2(C)CO[C@]1(C)C[C@@H](O)C2`, for which the IC50 in series [1] was over 10 µM; in series [5], over 35 µM; in the series on Coxsackievirus B3 it was over 35 µM.

As to `CC(=C/C(=O)O)/C=C/[C@]1(O)[C@@]2(C)CO[C@]1(C)CC(=O)C2`, the figures for the concentration for half-maximal inhibition (IC50) (in [1]; in series [5]; in the series with Coxsackievirus B3) were over 10 µM, over 35 µM and over 35 µM, respectively.

For `COc1cc(C(O)C(CO)Oc2ccc(C(=O)O)cc2OC)ccc1O` (stereo not given), the 50% inhibitory concentration (IC50) in series [1] is over 10 µM; in [5] it was 8.4 µM; in the series on Coxsackievirus B3, over 35 µM. Besides, the CC50 in [3] was 100 µM. In series [6], the selectivity ratio was found to be 11.9.

Turning to `CCOC(=O)c1ccc(O)c(O)c1`, the IC50 in series [1] is over 10 µM; in series [5], over 35 µM; in the series on Coxsackievirus B3 it was 11.3 µM. Also, the CC50 in series [2] was 23.1 µM. Further, the selectivity ratio in [4] worked out at 2.1.

`C[C@@H]1C[C@H]2[C@@H]3CCC4=CC(=O)C=C[C@]4(C)[C@@]3(F)[C@@H](O)C[C@]2(C)[C@@]1(O)C(=O)CO` [DEXAMETHASONE]: the concentration for half-maximal inhibition (IC50) in series [1] worked out at 0.025 µM. Also, the “inhibition (INH)” value in the series on Mus musculus [8] is 70.5%.

As for `CCOC(=O)/C=C/c1ccc(O)c(O)c1` [ETHYL CAFFEATE], the IC50 in series [1] is 2.5 µM; in series [5], 3.7 µM; with Coxsackievirus B3, over 35 µM. In series [3], the CC50 worked out at 19.3 µM. In addition, in series [6], the selectivity ratio was 5.2.

Turning to `C=C1CC=C[C@]2(C)C[C@]3(O)OC(=O)C(C)C3=C[C@@H]12` (stereo not given in full) [HYDROXYLINDESTENOLIDE], the IC50 in series [1] was 3.9 µM; in series [5], over 35 µM; with Coxsackievirus B3, over 35 µM. Besides, in the series on Mus musculus [7], the “inhibition (INH)” value came out at 37.7%.

In the case of `CCOC(=O)C1=C[C@@H](OC(CC)CC)[C@H](NC(C)=O)[C@@H](N)C1` [OSELTAMIVIR], the CC50 in [3] was 3120 µM. For the same compound, the IC50 in series [5] is 2.7 µM. Besides, the selectivity ratio in series [6] came out at 1140.

Consider `Cc1cc(CCCOc2c(C)cc(-c3noc(C(F)(F)F)n3)cc2C)on1` [PLECONARIL], for which, in [2], the CC50 turned out to be 40.5 µM. For the same compound, the selectivity ratio in series [4] worked out at 16200. Also, the IC50 with Coxsackievirus B3 was determined as 0.0025 µM.

With `NC(=O)c1ncn([C@@H]2O[C@H](CO)[C@@H](O)[C@H]2O)n1` [RIBAVIRIN], the selectivity ratio in series [4] amounted to 6.8. Besides, the half-maximal inhibitory concentration (IC50) with Coxsackievirus B3 stood at 1200 µM.

Broadly, the IC50 is the concentration needed to halve the response being measured.

The values are drawn from ChEMBL document CHEMBL3593156, “Bioactive Sesquiterpenes and Lignans from the Fruits of Xanthium sibiricum” (J Nat Prod, 2015).
